Test results from ChEMBL document CHEMBL4613249, “Serendipitous Discovery of Leucine and Methionine Depletion Agents during the Search for Polyamine Transport Inhibitors” (J Med Chem, 2020).
The source made the active and inactive calls.

Legend:
[1] = biological target: Large neutral amino acids transporter small subunit 1 (Homo sapiens) (UniProt Q01650); test: Inhibition of LAT1-mediated [3H]-leucine uptake in human L3.6PL cells at 30 uM and 37 degree C measured after 2 mins by scintillation counter method; type: cell-based
Chain of Large neutral amino acids transporter small subunit 1 (Homo sapiens) (Q01650 whole entry): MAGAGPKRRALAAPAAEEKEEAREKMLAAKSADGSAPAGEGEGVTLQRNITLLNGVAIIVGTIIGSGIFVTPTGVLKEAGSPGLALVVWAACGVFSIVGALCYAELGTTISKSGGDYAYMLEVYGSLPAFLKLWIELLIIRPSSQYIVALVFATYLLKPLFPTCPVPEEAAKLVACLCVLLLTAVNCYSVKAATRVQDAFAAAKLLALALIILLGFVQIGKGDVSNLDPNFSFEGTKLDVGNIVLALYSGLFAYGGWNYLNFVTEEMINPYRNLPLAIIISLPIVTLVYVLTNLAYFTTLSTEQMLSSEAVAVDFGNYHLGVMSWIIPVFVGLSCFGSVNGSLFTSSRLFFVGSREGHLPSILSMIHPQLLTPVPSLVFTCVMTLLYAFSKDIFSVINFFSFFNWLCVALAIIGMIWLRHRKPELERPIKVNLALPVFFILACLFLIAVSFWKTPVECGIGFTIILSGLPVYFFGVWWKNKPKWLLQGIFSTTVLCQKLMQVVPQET

[2] = system: CHO-K1; test: Inhibition of polyamine transporter in DFMO-treated CHOK1 cells assessed as prevention of spermidine entry into cells by measuring rescue of DFMO-induced reduction in cell growth at 1 to 10 uM measured after 48 hrs in presence of amine oxidase suppressor aminoguanidine by MTS assay; type: cell-based; settings: Cricetulus griseus
In short: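 CHO K1 cells (1000 cells/well) were pre-incubated 24 h with 1 mM aminoguanidine. They were then given fixed DFMO (4.2 mM) and spermidine (1 μM) plus increasing compound doses for 48 h at 37°C. EC50 is the concentration bringing MTS relative growth halfway between the DFMO+Spd and DFMO-only controls. Runs were done twice in triplicate, with SD.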

[3] = system: CHO-K1; test: Inhibition of polyamine transporter in CHOK1 cells assessed as rescue of 2.4 uM N-(anthracenylmethyl) homospermidine-induced toxicity by measuring cell growth at 7 uM measured after 48 hrs in presence of amine oxidase suppressor aminoguanidine by MTS assay (reference value: 23%); type: cell-based; parameters: scale not given: the % may be the effect or the level left; settings: Cricetulus griseus
In short: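 CHO K1 cells (1000 cells/well, aminoguanidine 1 mM preincubation) were given a toxic Ant-44 dose (2.4 μM) with candidate compound at 5 or 7 μM. Cells were incubated 48 h at 37°C, and relative growth versus untreated control was read by MTS.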

[4] = system: CHO-K1; test: Cytotoxicity against CHOK1 cells assessed as effect on cell growth at < 7 uM measured after 48 hrs by MTS assay; type: cell-based, Cricetulus griseus; settings: chinese hamster, cho-k1, 48 h
[5] = system: CHO-K1; test: Cytotoxicity against CHOK1 cells assessed as effect on cell growth at 10 uM measured after 48 hrs by MTS assay; type: cell-based, Cricetulus griseus; settings: chinese hamster, cho-k1, 48 h
[6] = system: L3.6pl; test: Cytotoxicity against human L3.6PL cells assessed as reduction in cell viability at 5 uM measured after 72 hrs by MTS assay; type: cell-based
[7] = system: L3.6pl; test: Potentiation of 2 uM N-(anthracenylmethyl) homospermidine-induced toxicity in human L3.6PL cells assessed as increase in Ant-44-induced reduction in cell growth measured after 72 hrs in presence of amine oxidase suppressor aminoguanidine by MTS assay; type: functional, cell-based
In short: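 L3.6pl cells (500 cells/well) were pretreated 24 h with 250 μM aminoguanidine in PBS, then given Ant-44 (2 μM) with increasing compound for 72 h at 37°C. MTS growth was read, with EC50 relative to the Ant-44-only control.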

[8] = system: L3.6pl; test: Cytotoxicity against human L3.6PL cells assessed as reduction in cell viability measured after 72 hrs by MTS assay; type: cell-based
In short: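 L3.6pl cells, 500 cells/well in RPMI 1640 with 10% FBS and 250 μM aminoguanidine, plated overnight. Compound in PBS added, then 72 h at 37°C. MTS absorbance at 490 nm. IC50 is the dose giving 50% relative growth versus untreated control. Run twice in triplicate.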

[9] = system: CHO-K1; test: Potentiation of 0.5 uM N-(anthracenylmethyl) homospermidine-induced toxicity in CHOK1 cells assessed as increase in Ant-44-induced reduction in cell growth measured after 48 hrs in presence of amine oxidase suppressor aminoguanidine by MTS assay; type: functional, cell-based; settings: Cricetulus griseus
In short: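 CHO K1 cells were pretreated 24 h with 1 mM aminoguanidine, then given fixed Ant-44 (0.5 μM) plus increasing compound (up to 5 μM) for 48 h at 37°C. MTS growth was read, with EC50 defined as the dose halving growth relative to Ant-44 alone. Runs were done twice in triplicate, with SD.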

| inhibition [1] | SMILES | inhibition [2] | Activity [3] [%] | Activity [4] | Activity [5] | Activity [6] | EC50 [7] [µM] | IC50 [8] [µM] | Activity [9] | EC50 ([9]; CHO-K1, 48 h) [µM] |
| --- | --- | --- | --- | --- | --- | --- | --- | --- | --- | --- |
| Active | Nc1cc(COc2c(Cl)cc(C[C@H](N)C(=O)O)cc2Cl)c2oc(-c3ccccc3)nc2c1 |  |  |  |  |  |  |  |  |  |
|  | CC(C)(C)CCN1CCN([C@H](CNCc2ccccc2)Cc2ccccc2)C[C@@H]1Cc1ccccc1 | inactive | 2.1 | Non-Toxic | Non-Toxic | Non-Toxic | 3.27 | 11.7 | Dose-dependent effect | 0.75 |
